Measured values gathered from unrelated publications.
Compare with care: the assays were run in different laboratories.
Target: Casein kinase II subunit alpha' (CSNK2A2, Homo sapiens, UniProt P19784)

CCN(CC)CCNC(=O)c1c(C)[nH]c(/C=C2\C(=O)Nc3ccc(F)cc32)c1C  inhibition (enzyme activity, inhibitor; 0.3 µM): -22%
CC(C)(C)c1nc(-c2cccc(NS(=O)(=O)c3c(F)cccc3F)c2F)c(-c2ccnc(N)n2)s1  remaining activity (enzyme activity, inhibitor, radiometric; 1 µM): 84%
Cc1ccc(NC(=O)c2ccc(C)c(C(F)(F)F)c2)cc1C#Cc1nn(C2CCC(O)CC2)c2ncnc(N)c12 (stereo not drawn)  remaining signal (cell-free assay, inhibitor; 10 µM): 92%
CNCc1ccccc1-c1csc([C@@H](C)Nc2nc(C)nc3cc(OC)c(OC)cc23)c1  remaining binding (cell-free assay, competition with immobilised ligand; 1 µM): 100%
CCCOc1ccc(OC)c(F)c1C(=O)c1ccc(C(=O)N[C@@H]2CNC[C@H]2NC(=O)c2ccc3[nH]ncc3c2)cc1  remaining activity (enzyme activity, inhibitor; 10 µM): 93%
Cc1cc(NC(=O)c2cccc3cc(-c4cccc5[nH]nc(N)c45)ccc23)ccc1F  activity vs control (enzyme activity, inhibitor; 0.1 µM): 109%
c1ccc(CNc2nc(N3CCOc4ccccc43)nc3c2CCCC3)cc1  inhibition (target engagement in cells, inhibitor, chemoproteomics; 20 mM): -34.4%
O=C(Nc1cnn(-c2csc(C(=O)NC3COC3)c2)c1)Nc1ccccc1Cl  remaining activity (enzyme activity, inhibitor; 5 µM): 97.3%
CCCOc1ccc([C@H]2[C@H](C(=O)O)[C@@H](c3ccc4c(c3)OCO4)CN2CC(=O)Nc2c(CC)cccc2CC)cc1  remaining binding (cell-free assay, competition with immobilised ligand; 1 µM): 87%
CC(C)c1ccc(NC(=O)c2cccs2)c(-c2nc3ccccc3[nH]c2=O)c1  activity vs control (enzyme activity, inhibitor; 1 µM): 121%
COc1cccc(CNC(=O)c2nc3scc(COCc4ccc(C(=O)O)cc4)c3c(=O)[nH]2)c1  remaining binding (cell-free assay, competition with immobilised ligand; 1 µM): 79.4%
CCCS(=O)(=O)Nc1ccc(F)c(C(=O)c2c[nH]c3ncc(-c4ccc(Cl)cc4)cc23)c1F  inhibition (enzyme activity, inhibitor; 1 µM): < 10%
Cc1cnc(NC2CCOCC2)nc1-n1cnc(C(=O)NC(CN)c2cc(F)cc(Cl)c2)c1 (stereo not drawn)  remaining activity (enzyme activity, inhibitor, radiometric; 1 µM): 97%
Cn1cnc(Br)c1C1=CN(c2ncnc3[nH]cnc23)CCS1  inhibition (enzyme activity, inhibitor, radiometric; 50 nM): 19.7%
N#CCCc1ccc2c(c1)-c1[nH]c3ccc([N+](=O)[O-])cc3c1CC(=O)N2  remaining signal (cell-free assay; 0.5 µM): 92.9%
Cc1ccc(C(=O)Nc2ccc(CN3CCN(C)CC3)c(C(F)(F)F)c2)cc1C#Cc1cnc2cccnn12  remaining activity (enzyme activity, inhibitor; 23.5 nM): 94%
CS(=O)(=O)c1cc(C2(NC(=O)c3cncc4c3cnn4-c3ccc(F)cc3)CC2)ccn1  remaining binding (cell-free assay, competition with immobilised ligand; 1 µM): 80%
CNC(=O)c1cc(Oc2ccc(NC(=O)Nc3ccc(Cl)c(C(F)(F)F)c3)cc2)ccn1  inhibition (enzyme activity, inhibitor; 10 µM): -30%
Nc1c(C(=O)NCc2ccc(C(=O)NCCCC3CCCCC3)cc2)cnn1-c1ccccc1  remaining binding (cell-free assay, competition with immobilised ligand; 0.1 µM): 100%
Cc1ccc(Nc2nccc(N(C)c3ccc4c(C)n(C)nc4c3)n2)cc1S(N)(=O)=O  inhibition (enzyme activity, inhibitor; 0.3 µM): -13%
CN(C)C(=O)Cn1cc(-c2nc([C@@](C)(c3ccc(-c4cnc(N)nc4)cc3)C3CC3)no2)cn1  remaining binding (cell-free assay, competition with immobilised ligand; 1 µM): 90%
COc1cc2ncnc(Nc3ccc(Oc4ccccc4)c(C)c3C)c2cc1OC  inhibition (enzyme activity, inhibitor; 1 µM): -1%
CC(C)CC(=O)N1CCc2nc(-c3ccc(Br)cc3)nc(N(C)Cc3ccccc3)c2C1  remaining binding (cell-free assay, competition with immobilised ligand; 0.1 µM): 88%
O=C1NC(=O)c2cc(Nc3ccc(F)cc3)c(Nc3ccc(F)cc3)cc21  remaining signal (cell-free assay, inhibitor; 0.5 µM): 104%
